Data published in ChEMBL document CHEMBL4020790, “Quinazolinone derivatives as inhibitors of homologous recombinase RAD51” (Bioorg Med Chem Lett, 2017).
Activity calls are given as the source filed them. The rule behind the calls is not given here.

Assays:
HCC1937 = experiment: Cytotoxicity against human HCC1937 cells assessed as decrease in cell viability after 120 hrs by MTS assay; format: functional, cell-based; conditions: HCC1937, 120 h
MDA-MB-231 [1] = experiment: Cytotoxicity against human MDA-MB-231 cells assessed as decrease in cell viability at 10 uM in presence of 6-Gy gamma-irradiation measured up to 120 hrs by CellTiter96 AQueous one solution cell proliferation assay; format: functional, cell-based
Procedure, shortened: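 MDA-MB-231 cells given 10 μM compound with or without 6 Gy irradiation; proliferation followed over a 120 h time course and expressed as mean % proliferation from 3 independent experiments; area under the curve calculated from the proliferation data.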

MDA-MB-436 = experiment: Cytotoxicity against human MDA-MB-436 cells assessed as decrease in cell viability after 120 hrs by MTS assay; format: functional, cell-based; conditions: MDA-MB-436, 120 h
MCF-10A = experiment: Cytotoxicity against human MCF10A cells assessed as decrease in cell viability after 120 hrs by MTS assay; format: cell-based
MDA-MB-468 = experiment: Cytotoxicity against human MDA-MB-468 cells assessed as decrease in cell viability after 120 hrs by MTS assay; format: functional, cell-based; conditions: MDA-MB-468, 120 h
Hs-578T = experiment: Cytotoxicity against human Hs578T cells assessed as decrease in cell viability after 120 hrs by MTS assay; format: functional, cell-based
MDA-MB-231 [2] = experiment: Cytotoxicity against human MDA-MB-231 cells assessed as decrease in cell viability after 120 hrs by MTS assay; format: functional, cell-based; conditions: MDA-MB-231, 120 h
SUM-159-PT = experiment: Cytotoxicity against human SUM159PT cells assessed as decrease in cell viability after 120 hrs by MTS assay; format: functional, cell-based
BT-549 = experiment: Cytotoxicity against human BT549 cells assessed as decrease in cell viability after 120 hrs by MTS assay; format: functional, cell-based; conditions: BT-549, 120 h
[3] = target: T1, DNA repair protein RAD51 homolog 1 (Homo sapiens) (UniProt Q06609); experiment: Binding affinity to recombinant human RAD51 at 100 uM by SPR method
T1 sequence (whole entry): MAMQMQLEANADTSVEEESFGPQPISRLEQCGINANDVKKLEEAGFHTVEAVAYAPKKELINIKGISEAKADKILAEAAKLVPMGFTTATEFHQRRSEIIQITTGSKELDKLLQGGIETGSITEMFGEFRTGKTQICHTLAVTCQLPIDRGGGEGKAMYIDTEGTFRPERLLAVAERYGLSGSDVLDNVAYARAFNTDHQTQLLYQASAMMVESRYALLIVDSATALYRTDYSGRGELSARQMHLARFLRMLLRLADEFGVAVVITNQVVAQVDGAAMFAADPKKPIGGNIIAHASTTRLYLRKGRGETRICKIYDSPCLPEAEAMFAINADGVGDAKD

[4] = target: T1, DNA repair protein RAD51 homolog 1 (Homo sapiens); experiment: Inhibition of RAD51 in human MDA-MB-231 cells assessed as reduction in DNA damage-induced RAD51 foci formation at 10 uM incubated for 16 hrs followed by 6-Gy gamma-irradiation measured after 6 hrs by immunofluoresent assay; format: cell-based
Procedure, shortened: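 MDA-MB-231 cells given 10 μM compound, then 6 Gy irradiation; RAD51 foci scored by immunofluorescence, with the read-out taken as the ratio of RAD51-positive to γH2AX-positive cells.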

MDA-MB-231 [5] = experiment: Cytotoxicity against human MDA-MB-231 cells assessed as decrease in cell viability at 10 uM measured up to 120 hrs by CellTiter96 AQueous one solution cell proliferation assay; format: functional, cell-based
Procedure, shortened: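 MDA-MB-231 cells exposed to 10 μM compound with or without 6 Gy irradiation; proliferation followed over a 120 h time course and expressed as mean % proliferation from 3 independent experiments; area under the curve derived from the proliferation data.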

Row | SMILES | IC50 (HCC1937) | Activity (MDA-MB-231 [1]) | IC50 (MDA-MB-436) | IC50 (MCF-10A) | IC50 (MDA-MB-468) | IC50 (Hs-578T) | IC50 (MDA-MB-231 [2]) | IC50 (SUM-159-PT) | IC50 (BT-549) | Activity [3] | inhibition [4] | Activity (MDA-MB-231 [5])
1 | O=c1c2ccccc2nc(/C=C/c2cccnc2)n1Cc1ccccc1 | 89.1 µM | Active | 5.7 µM | 47.7 µM | 10.2 µM | 9.6 µM | 11.1 µM | 84.1 µM | 35.4 µM | – | – | –
2 | O=c1c2ccccc2nc(/C=C/c2cccnc2)n1Cc1ccc(Cl)cc1 | 13.7 µM | Active | 4.1 µM | 48.3 µM | 5.7 µM | 4.2 µM | 6.7 µM | 5.5 µM | 6.4 µM | Active | Active | inactive
3 | O=c1c2ccccc2nc(/C=C/c2cccnc2)n1CC1CCCCC1 | – | – | – | – | – | – | – | – | – | – | Active | –
